Data set [1] in a line: folding enthalpy; higher = less favourable; fluorescence melt of hairpins on a sequencing array, two-state fit. Conditions: sodium 0.088 M. In outline: (§1)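 With Cy3 and quencher oligos annealed, library hairpins on a sequenced MiSeq flow cell were imaged for Cy3 fluorescence in 50 mM Na-HEPES pH 8.0, 25 mM NaCl, in 2.5 °C steps up to 60 °C. Melting temperature and folding enthalpy were derived from bootstrapped two-state fits of signals normalised to pre-quench Cy3 and to control constructs. Four replicates were combined by inverse variance, with fitted temperatures raised by 9.35 °C to match UV melts.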

Data set [2] is described as follows: melting temperature; fluorescence melt of hairpins on a sequencing array, two-state fit, raised by 9.35 °C to match UV melts. The following applies: sodium 0.088 M. The method in brief:
as §1

For GATCTGATTGCAGATC ((((((....)))))), in data set [1], the folding enthalpy is -29.1 kcal/mol. The Tm in data set [2] was determined as 48.2 °C.
As for GATCTGCAACCAGATC ((((((....)))))), the folding enthalpy in data set [1] is -31.7 kcal/mol. For the same sequence, in data set [2], the Tm stood at 46.2 °C.
For GATCTGCATTCAGATC ((((((....)))))), in data set [1], the folding enthalpy was -39.6 kcal/mol. The Tm in data set [2] was determined as 48.9 °C.
Regarding GATCTGCCACAGATC ((((((...)))))), the folding enthalpy in data set [1] was -31.8 kcal/mol. Also, the Tm in data set [2] is 48.9 °C.
Regarding GATCTGCCATCAGATC ((((((....)))))), the folding enthalpy in data set [1] is -46 kcal/mol. In addition, the Tm in data set [2] turned out to be 49.4 °C.
On the same counts, the results for GATCTGCCCCCAGATC ((((((....)))))) are -34.5 kcal/mol and 48.3 °C.
Take GATCTGCCCTCAGATC ((((((....)))))): the folding enthalpy in data set [1] is -42.5 kcal/mol. The Tm in data set [2] turned out to be 49.8 °C.
The corresponding values for GATCTGCCTACAGATC ((((((....)))))) are -41.8 kcal/mol and 50.8 °C.
On the same counts, the results for GATCTGCGAAAGCAAATC (((.(((....))).))) are -18.4 kcal/mol and 36.5 °C.
On the same counts, the results for GATCTGCGAAAGCATATC (((.(((....))).))) are -20.7 kcal/mol and 41.1 °C.
Take GATCTGCGCCCAGATC ((((((....)))))): the folding enthalpy in data set [1] is -29.2 kcal/mol. Moreover, the Tm in data set [2] came to 48.4 °C.
GATCTGCTACCAGATC ((((((....)))))): the folding enthalpy in data set [1] was -37.4 kcal/mol. For the same sequence, the Tm in data set [2] turned out to be 48.8 °C.
Take GATCTGCTCCCAGATC ((((((....)))))): in data set [1], the folding enthalpy is -37.1 kcal/mol. Besides, the Tm in data set [2] turned out to be 47.9 °C.
With GATCTGCTTTCAGATC ((((((....)))))), the folding enthalpy in data set [1] is -40.1 kcal/mol. Also, the Tm in data set [2] was determined as 49.1 °C.
The corresponding values for GATCTGGAGACAGATC ((((((....)))))) are -33.9 kcal/mol and 52 °C.
Regarding GATCTGGAGTCAGATC ((((((....)))))), the folding enthalpy in data set [1] is -48.3 kcal/mol. Also, the Tm in data set [2] is 48.1 °C.
For the sequence GATCTGGATACAGATC ((((((....)))))), the folding enthalpy in data set [1] was -34 kcal/mol. Further, the Tm in data set [2] is 56.7 °C.
As for GATCTGGCAACAGATC ((((((....)))))), the folding enthalpy in data set [1] is -35 kcal/mol. Moreover, the Tm in data set [2] is 57.6 °C.
In the case of GATCTGGCGGCAGATC ((((((....)))))), in data set [1], the folding enthalpy was -53.2 kcal/mol. In addition, the Tm in data set [2] stood at 53.3 °C.
As for GATCTGGCTACAGATC ((((((....)))))), the folding enthalpy in data set [1] is -42 kcal/mol. Moreover, the Tm in data set [2] was determined as 59.4 °C.
GATCTGGGACAGATC ((((((...)))))): the folding enthalpy in data set [1] is -35.5 kcal/mol. Besides, in data set [2], the Tm worked out at 58.1 °C.
In the case of GATCTGGGCACAGATC ((((((....)))))), the folding enthalpy in data set [1] is -40 kcal/mol. Further, in data set [2], the Tm is 59.3 °C.
On the same counts, the results for GATCTGGGGTCAGATC ((((((....)))))) are -34.5 kcal/mol and 48.7 °C.
For the sequence GATCTGGGTTCAGATC ((((((....)))))), the folding enthalpy in data set [1] is -43.3 kcal/mol. In addition, the Tm in data set [2] came out at 49.4 °C.
GATCTGGTATCAGATC ((((((....)))))): the folding enthalpy in data set [1] is -41.8 kcal/mol. The Tm in data set [2] was determined as 55.5 °C.
Turning to GATCTGGTGTCAGATC ((((((....)))))), in data set [1], the folding enthalpy was -35.2 kcal/mol. Besides, the Tm in data set [2] was 49.8 °C.
For GATCTGTAAACAGATC ((((((....)))))), the folding enthalpy in data set [1] was -39.5 kcal/mol. Also, in data set [2], the Tm stood at 50.3 °C.
As for GATCTGTAACCAGATC ((((((....)))))), the folding enthalpy in data set [1] was -29.3 kcal/mol. The Tm in data set [2] is 46.8 °C.
On the same counts, the results for GATCTGTACCAGATC ((((((...)))))) are -31.9 kcal/mol and 49.3 °C.
On the same counts, the results for GATCTGTACGCAGATC ((((((....)))))) are -44.9 kcal/mol and 54.4 °C.
As for GATCTGTAGACAGATC ((((((....)))))), the folding enthalpy in data set [1] was -35.5 kcal/mol. Besides, the Tm in data set [2] came out at 50.8 °C.
On the same counts, the results for GATCTGTCAACAGATC ((((((....)))))) are -39.1 kcal/mol and 51.6 °C.
Take GATCTGTCGACAGATC ((((((....)))))): the folding enthalpy in data set [1] was -49.6 kcal/mol. Further, the Tm in data set [2] came to 55.1 °C.
As for GATCTGTCGCAGATC ((((((...)))))), the folding enthalpy in data set [1] is -24.5 kcal/mol. For the same sequence, in data set [2], the Tm was found to be 48.5 °C.
In the case of GATCTGTGCACAGATC ((((((....)))))), the folding enthalpy in data set [1] was -48.9 kcal/mol. The Tm in data set [2] was 57.9 °C.
For GATCTGTGCCCAGATC ((((((....)))))), the folding enthalpy in data set [1] is -30.6 kcal/mol. For the same sequence, in data set [2], the Tm is 49 °C.
For the sequence GATCTGTGGTCAGATC ((((((....)))))), the folding enthalpy in data set [1] was -38.7 kcal/mol. Moreover, the Tm in data set [2] amounted to 49.6 °C.
On to GATCTGTGTACAGATC ((((((....)))))), for which the folding enthalpy in data set [1] is -47.9 kcal/mol. Moreover, the Tm in data set [2] came to 56 °C.
Consider GATCTGTGTCCAGATC ((((((....)))))), for which, in data set [1], the folding enthalpy is -31.8 kcal/mol. The Tm in data set [2] was determined as 49.2 °C.
The corresponding values for GATCTGTTAACAGATC ((((((....)))))) are -39.8 kcal/mol and 54.7 °C.
The corresponding values for GATCTGTTACAGATC ((((((...)))))) are -36.3 kcal/mol and 50.5 °C.
On the same counts, the results for GATCTGTTCCAGATC ((((((...)))))) are -30.4 kcal/mol and 50.7 °C.
As for GATCTGTTTCAGATC ((((((...)))))), in data set [1], the folding enthalpy is -34.5 kcal/mol. For the same sequence, the Tm in data set [2] worked out at 50.5 °C.
On the same counts, the results for GATCTGTTTCCAGATC ((((((....)))))) are -34.9 kcal/mol and 49.3 °C.
Consider GATCTTAAGCAAGATC ((((((....)))))), for which, in data set [1], the folding enthalpy is -31.3 kcal/mol. In addition, the Tm in data set [2] is 40.1 °C.
Turning to GATCTTAATCAAGATC ((((((....)))))), the folding enthalpy in data set [1] was -26.5 kcal/mol. For the same sequence, the Tm in data set [2] was 38.6 °C.
As to GATCTTACCCAAGATC ((((((....)))))), in data set [1], the folding enthalpy was -26.2 kcal/mol. In addition, the Tm in data set [2] came out at 42.1 °C.
Turning to GATCTTACCGAAGATC ((((((....)))))), the folding enthalpy in data set [1] was -33 kcal/mol. For the same sequence, the Tm in data set [2] turned out to be 42.9 °C.
For the sequence GATCTTAGAAAAGATC ((((((....)))))), in data set [1], the folding enthalpy was -21.6 kcal/mol. Further, the Tm in data set [2] was 36.4 °C.
On the same counts, the results for GATCTTAGGCAAGATC ((((((....)))))) are -27.9 kcal/mol and 42.8 °C.
Take GATCTTAGTAAAGATC ((((((....)))))): the folding enthalpy in data set [1] was -30.3 kcal/mol. Further, the Tm in data set [2] was determined as 43.1 °C.
On the same counts, the results for GATCTTATCCAAGATC ((((((....)))))) are -31.6 kcal/mol and 42.6 °C.
In the case of GATCTTATCGAAGATC ((((((....)))))), the folding enthalpy in data set [1] was -20.8 kcal/mol. The Tm in data set [2] amounted to 38.7 °C.
For GATCTTATTCAAGATC ((((((....)))))), the folding enthalpy in data set [1] was -31.7 kcal/mol. Moreover, the Tm in data set [2] came out at 43.5 °C.
On to GATCTTCAATAAGATC ((((((....)))))), for which, in data set [1], the folding enthalpy was -30.6 kcal/mol. The Tm in data set [2] is 39.8 °C.
On to GATCTTCAGAAGATC ((((((...)))))), for which the folding enthalpy in data set [1] is -35.9 kcal/mol. In data set [2], the Tm stood at 40.3 °C.
Turning to GATCTTCATCAAGATC ((((((....)))))), the folding enthalpy in data set [1] was -29.9 kcal/mol. Further, the Tm in data set [2] came out at 40.3 °C.
The corresponding values for GATCTTCCAGAAGATC ((((((....)))))) are -33.7 kcal/mol and 46 °C.
Take GATCTTCCCTAAGATC ((((((....)))))): in data set [1], the folding enthalpy is -31.1 kcal/mol. In data set [2], the Tm was found to be 43.3 °C.
On to GATCTTCGCGAAGATC ((((((....)))))), for which the folding enthalpy in data set [1] was -59 kcal/mol. Moreover, the Tm in data set [2] worked out at 55.3 °C.
With GATCTTCGGAAAGATC ((((((....)))))), in data set [1], the folding enthalpy is -29.1 kcal/mol. The Tm in data set [2] stood at 38.9 °C.
GATCTTCGGCAAGATC ((((((....)))))): the folding enthalpy in data set [1] is -28.3 kcal/mol. Also, the Tm in data set [2] is 37.8 °C.
For the sequence GATCTTCGTAAGATC ((((((...)))))), in data set [1], the folding enthalpy was -30.9 kcal/mol. Moreover, the Tm in data set [2] was determined as 45.2 °C.
With GATCTTCGTCAAGATC ((((((....)))))), the folding enthalpy in data set [1] is -33.5 kcal/mol. Also, the Tm in data set [2] turned out to be 40.7 °C.
Turning to GATCTTCGTGAAGATC ((((((....)))))), the folding enthalpy in data set [1] is -41 kcal/mol. In addition, in data set [2], the Tm was 53.3 °C.
The corresponding values for GATCTTCTAAAGATC ((((((...)))))) are -30.9 kcal/mol and 42.9 °C.
The corresponding values for GATCTTCTGAAGATC ((((((...)))))) are -37 kcal/mol and 43.6 °C.
The corresponding values for GATCTTGAAAAGATC ((((((...)))))) are -33.5 kcal/mol and 54.8 °C.
In the case of GATCTTGAAGAAGATC ((((((....)))))), in data set [1], the folding enthalpy is -25.9 kcal/mol. In data set [2], the Tm is 44.3 °C.
Turning to GATCTTGAATAAGATC ((((((....)))))), the folding enthalpy in data set [1] is -31.9 kcal/mol. Also, the Tm in data set [2] was found to be 49.3 °C.
For the sequence GATCTTGATAAGATC ((((((...)))))), the folding enthalpy in data set [1] is -21.6 kcal/mol. In addition, in data set [2], the Tm amounted to 43.6 °C.
Regarding GATCTTGCAAAAGATC ((((((....)))))), the folding enthalpy in data set [1] was -37.5 kcal/mol. The Tm in data set [2] is 53.5 °C.
Turning to GATCTTGCAAAGATC ((((((...)))))), the folding enthalpy in data set [1] was -41 kcal/mol. The Tm in data set [2] is 55 °C.
Regarding GATCTTGCAGAAGATC ((((((....)))))), the folding enthalpy in data set [1] was -34.8 kcal/mol. Moreover, the Tm in data set [2] was 46.8 °C.
The corresponding values for GATCTTGCCCAAGATC ((((((....)))))) are -45.9 kcal/mol and 48.9 °C.
Take GATCTTGCGCAAGATC ((((((....)))))): in data set [1], the folding enthalpy is -54.1 kcal/mol. In addition, the Tm in data set [2] turned out to be 55.5 °C.

(Values after the array DNA melting data of Ke et al. (doi:10.1101/2024.01.08.574731).)
